In ChEMBL document CHEMBL1137591, “Identification of a potent and stable antiproliferative agent by the prodrug formation of a thiolate histone deacetylase inhibitor” (Bioorg Med Chem Lett, 2007):
pEC50, pIC50: −log10 of the molar value.

How the values were obtained:
NCI-H460 = assay: Inhibition of NCI-H460 cell proliferation (mean); format: functional, cell-based; conditions: Homo sapiens
Procedure, shortened: (§1)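 Cells were seeded at 1500 per well and held 24 h at 37 °C. They were then exposed for 48 h to a range of compound concentrations in RPMI-1640 with 10% FBS at 37 °C and 5% CO2. Staining used 0.5 mg/mL methylene blue for 30 min at room temperature. Dye was dissolved in 3% aqueous HCl and absorbance read at 660 nm. EC50 values are means of at least two experiments.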

MDA-MB-231 = assay: Inhibition of MDA-MB-231 cell proliferation (mean of two experiments); format: functional, cell-based, Homo sapiens; procedure, shortened: as §1
PC-3 = assay: Inhibition of PC-3 cell proliferation (mean); format: functional, cell-based; conditions: Homo sapiens; procedure, shortened: as §1
HCT-116 = assay: Inhibition of HCT116 cell proliferation (mean); format: functional, cell-based; conditions: Homo sapiens; procedure, shortened: as §1
DLD-1 = assay: Inhibition of DLD-1 cell proliferation (mean); format: functional, cell-based; conditions: Homo sapiens; procedure, shortened: as §1
A498 = assay: Inhibition of A498 cell proliferation (mean); format: functional, cell-based; conditions: Homo sapiens; procedure, shortened: as §1
T47D = assay: Inhibition of T-47D cell proliferation (mean of two experiments); format: functional, cell-based; conditions: Homo sapiens; procedure, shortened: as §1
Malme-3M = assay: Inhibition of MALME-3M cell proliferation (mean); format: functional, cell-based; conditions: Homo sapiens; procedure, shortened: as §1
[1] = Stability (mean % remaining) in human plasma after incubation at 37 °C for 0h; format: ADME; conditions: read-out: %R
Procedure, shortened: (§2)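 Compounds were incubated in human plasma with sampling at 0, 2, 4, 8 and 24 h. The percentage of intact compound remaining was measured at each point. Values are means of at least three experiments.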

[2] = Stability (mean % remaining) in human plasma after incubation at 37 °C for 24h; format: ADME, cell-free; conditions: read-out: %R; procedure, shortened: as §2
[3] = Stability (mean % remaining) in human plasma after incubation at 37 °C for 8h; format: ADME, cell-free; conditions: read-out: %R; procedure, shortened: as §2
[4] = Stability (mean % remaining) in human plasma after incubation at 37 °C for 2h; format: ADME, cell-free; conditions: read-out: %R; procedure, shortened: as §2
[5] = Stability (mean % remaining) in human plasma after incubation at 37 °C for 4h; format: ADME, cell-free; conditions: read-out: %R; procedure, shortened: as §2
Histone deacetylase 1 = Histone deacetylase 1 (Homo sapiens, UniProt Q13547); assay: Inhibition of HDAC1
Chain of Histone deacetylase 1 (Q13547 whole entry): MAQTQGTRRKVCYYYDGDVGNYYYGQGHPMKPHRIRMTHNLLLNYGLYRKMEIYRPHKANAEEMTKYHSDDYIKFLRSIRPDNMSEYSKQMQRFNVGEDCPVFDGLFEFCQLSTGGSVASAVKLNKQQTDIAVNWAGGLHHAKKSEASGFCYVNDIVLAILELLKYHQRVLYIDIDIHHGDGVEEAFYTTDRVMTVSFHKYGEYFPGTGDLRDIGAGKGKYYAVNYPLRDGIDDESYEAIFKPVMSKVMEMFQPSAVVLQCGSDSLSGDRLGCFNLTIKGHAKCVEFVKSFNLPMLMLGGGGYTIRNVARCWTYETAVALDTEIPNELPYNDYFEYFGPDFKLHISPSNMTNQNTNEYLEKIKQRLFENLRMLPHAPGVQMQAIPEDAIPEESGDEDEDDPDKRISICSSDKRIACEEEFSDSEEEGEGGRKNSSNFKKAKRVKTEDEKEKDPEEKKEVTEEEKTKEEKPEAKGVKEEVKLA

Structure (SMILES) | pEC50 (NCI-H460) | pEC50 (MDA-MB-231; Homo sapiens, MDA-MB-231) | pEC50 (PC-3) | pEC50 (HCT-116) | pEC50 (DLD-1) | pEC50 (MDA-MB-231; mda-mb-231) | pEC50 (T47D) | remaining at 0 h [1] [%] | remaining at 24 h [2] [%] | remaining at 8 h [3] [%] | remaining at 2 h [4] [%] | remaining at 4 h [5] [%] | pIC50 (Histone deacetylase 1) | pEC50 (A498) | pEC50 (Malme-3M)
COC(C(=O)SCCCCCCC(=O)Nc1nc(-c2ccccc2)cs1)c1ccccc1 (stereo unspecified) | 4.96 | < 4.70 |  |  |  |  |  |  |  |  |  |  |  |  | 
CC(C(=O)SCCCCCCC(=O)Nc1nc(-c2ccccc2)cs1)c1ccccc1 (stereo unspecified) | 5.49 | < 4.70 | 4.43 | 4.64 | 4.07 | 4.57 | < 4.00 |  |  |  |  |  |  | 4.59 | 4.48
O=C(CCCCCCS)Nc1nc(-c2ccccc2)cs1 | 5.12 | < 4.70 |  |  |  |  |  |  |  |  |  |  | 7.32 |  | 
O=C(CCCCCCSC(=O)C(Cc1ccccc1)Cc1ccccc1)Nc1nc(-c2ccccc2)cs1 | < 4.70 | < 4.70 |  |  |  |  |  |  |  |  |  |  |  |  | 

Further compounds by rising pEC50 (NCI-H460), results first:

pEC50 (NCI-H460) | pEC50 (MDA-MB-231; Homo sapiens, MDA-MB-231) | pEC50 (PC-3) | pEC50 (HCT-116) | pEC50 (DLD-1) | pEC50 (MDA-MB-231; mda-mb-231) | pEC50 (T47D) | remaining at 0 h [1] [%] | remaining at 24 h [2] [%] | remaining at 8 h [3] [%] | remaining at 2 h [4] [%] | remaining at 4 h [5] [%] | pIC50 (Histone deacetylase 1) | Structure (SMILES) | pEC50 (A498) | pEC50 (Malme-3M)
5.49 | 5.51 | 5.00 | 6.12 |  |  |  |  |  |  |  |  |  | C[C@H](Cc1ccccc1)C(=O)SCCCCCCC(=O)Nc1nc(-c2ccccc2)cs1 |  | 
5.52 | 5.40 | 5.36 | 6.21 |  |  |  |  |  |  |  |  |  | C[C@@H](Cc1ccccc1)C(=O)SCCCCCCC(=O)Nc1nc(-c2ccccc2)cs1 |  | 
5.68 | 5.36 | 5.02 | 5.89 | 5.64 |  | 5.08 | 100 | 49 | 63 | 86 | 71 |  | CC(C)C(=O)SCCCCCCC(=O)Nc1nc(-c2ccccc2)cs1 | 5.17 | 5.37
5.82 | 5.72 | 5.49 | 5.92 | 5.74 |  | 5.37 | 100 | 100 | 99 | 100 | 99 | < 4.00 | CC(Cc1ccccc1)C(=O)SCCCCCCC(=O)Nc1nc(-c2ccccc2)cs1 (stereo unspecified) | 5.59 | 5.52
